≈ marks a conversion by molar mass, not a printed value. Calls of active or inactive are those of the source. The rule behind the calls is not given here.
Key:
Mus musculus [1] = assay: In vivo inhibition of ERK in mouse xenografted with human A375SM cells assessed as inhibition RSK phosphorylation at 100 mg/kg, po administered qd for 20 days measured after 2 to 24 hrs post final dosage; type: functional, organism-based
Method in brief: (§1)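 A375SM xenograft mice given 100 mg/kg QD orally in PEG300:H2O (50:50 v/v) for 20 days; after final dose on day 20, blood taken at several time points from this arm and vehicle arm for compound exposure and pRSK and pERK levels.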

[2] = AUC in mouse xenografted with human A375SM cells at 25 mg/kg, po bid measured on day 20; type: ADME, organism-based; settings: in vivo
Method in brief: (§2)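 Mice bearing A375SM xenografts dosed orally in PEG300:H2O (50:50 v/v) at 25 or 50 mg/kg BID or 100 mg/kg QD for 20 days, vehicle arm for comparison; tumor volume followed versus vehicle. Plasma exposure (AUC, Cmax, Tmax) measured on day 20.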

Homo sapiens [3] = species: Homo sapiens; assay: Selectivity ratio, ratio of IC50 for recombinant human GST-tagged ERK2 expressed in Escherichia coli to IC50 for ERK1 (unknown origin)
Method in brief: (§3)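 Part of a counter-screen panel of 101 kinases. Fold selectivity is each kinase's IC50 relative to the IC50 from the Invitrogen ERK2 assay.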

Homo sapiens [4] = species: Homo sapiens; assay: Selectivity ratio, ratio of IC50 for recombinant human GST-tagged ERK2 expressed in Escherichia coli to IC50 for MELK (unknown origin); method in brief: as §3
[5] = Tmax in mouse xenografted with human A375SM cells at 25 mg/kg, po bid; type: ADME, organism-based; settings: in vivo; method in brief: as §2
[6] = Volume of distribution at steady state in rat at 0.5 mg/kg, iv; type: ADME, organism-based; settings: in vivo, read-out: Vdss
Method in brief: (§4)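 Rats dosed IV at 0.5 mg/kg as solution in PEG400:H2O (60:40 v/v).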

[7] = AUC in mouse xenografted with human A375SM cells at 50 mg/kg, po bid measured on day 20; type: ADME, organism-based; settings: in vivo; method in brief: as §2
Homo sapiens [8] = species: Homo sapiens; assay: Selectivity ratio, ratio of IC50 for recombinant human GST-tagged ERK2 expressed in Escherichia coli to IC50 for MEK1 (unknown origin)
Method in brief: (§5)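 Kinase counter-screen using a coupled format: the kinase's effect was read as activity of downstream ERK. Fold selectivity is the kinase IC50 relative to the IC50 from the Invitrogen ERK2 assay.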

[9] = Plasma clearance in rat at 0.5 mg/kg, iv; type: ADME, organism-based; method in brief: as §4
Homo sapiens [10] = species: Homo sapiens; assay: Selectivity ratio, ratio of IC50 for recombinant human GST-tagged ERK2 expressed in Escherichia coli to IC50 for MEK2 (unknown origin); method in brief: as §3
[11] = Plasma concentration in mouse xenografted with human A375SM cells at 100 mg/kg, po administered qd for 20 days measured after 2 hrs of final dose; type: ADME, organism-based; method in brief: as §1
[12] = Plasma concentration in mouse xenografted with human A375SM cells at 100 mg/kg, po administered qd for 20 days measured after 24 hrs of final dose; type: ADME, organism-based; method in brief: as §1
Homo sapiens [13] = species: Homo sapiens; assay: Selectivity ratio, ratio of IC50 for recombinant human GST-tagged ERK2 expressed in Escherichia coli to IC50 for FLT4 (unknown origin); method in brief: as §3
[14] = Half life in rat at 0.5 mg/kg, iv; type: ADME, organism-based; settings: in vivo; method in brief: as §4
[15] = Cmax in mouse xenografted with human A375SM cells at 50 mg/kg, po bid measured on day 20; type: ADME, organism-based; design: dose 50 mg/kg, route oral; settings: in vivo; method in brief: as §2
A375-SM [16] = assay: Antiproliferative activity against human A375SM cells harboring BRAF V600E mutant measured after 96 hrs by Cell Titer-Glo assay; type: functional, cell-based
Method in brief: (§6)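 Cells in DMEM/10 mM HEPES/10% FBS added after compound, incubated 96 h at 37 °C, 5% CO2; equilibrated 15 min at room temperature, viability by CellTiter-Glo luminescence. IC50 from 10-point, 3-fold titration curves.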

[17] = Plasma concentration in mouse xenografted with human A375SM cells at 100 mg/kg, po administered qd for 20 days measured after 6 hrs of final dose; type: ADME, organism-based; method in brief: as §1
[18] = Cmax in mouse xenografted with human A375SM cells at 100 mg/kg, po qd measured on day 20; type: ADME, organism-based; design: dose 100 mg/kg, route oral; settings: in vivo; method in brief: as §2
[19] = biological target: Voltage-gated inwardly rectifying potassium channel KCNH2 (Homo sapiens, UniProt Q12809); assay: Inhibition of human ERG
Voltage-gated inwardly rectifying potassium channel KCNH2, sequence (Q12809 whole entry): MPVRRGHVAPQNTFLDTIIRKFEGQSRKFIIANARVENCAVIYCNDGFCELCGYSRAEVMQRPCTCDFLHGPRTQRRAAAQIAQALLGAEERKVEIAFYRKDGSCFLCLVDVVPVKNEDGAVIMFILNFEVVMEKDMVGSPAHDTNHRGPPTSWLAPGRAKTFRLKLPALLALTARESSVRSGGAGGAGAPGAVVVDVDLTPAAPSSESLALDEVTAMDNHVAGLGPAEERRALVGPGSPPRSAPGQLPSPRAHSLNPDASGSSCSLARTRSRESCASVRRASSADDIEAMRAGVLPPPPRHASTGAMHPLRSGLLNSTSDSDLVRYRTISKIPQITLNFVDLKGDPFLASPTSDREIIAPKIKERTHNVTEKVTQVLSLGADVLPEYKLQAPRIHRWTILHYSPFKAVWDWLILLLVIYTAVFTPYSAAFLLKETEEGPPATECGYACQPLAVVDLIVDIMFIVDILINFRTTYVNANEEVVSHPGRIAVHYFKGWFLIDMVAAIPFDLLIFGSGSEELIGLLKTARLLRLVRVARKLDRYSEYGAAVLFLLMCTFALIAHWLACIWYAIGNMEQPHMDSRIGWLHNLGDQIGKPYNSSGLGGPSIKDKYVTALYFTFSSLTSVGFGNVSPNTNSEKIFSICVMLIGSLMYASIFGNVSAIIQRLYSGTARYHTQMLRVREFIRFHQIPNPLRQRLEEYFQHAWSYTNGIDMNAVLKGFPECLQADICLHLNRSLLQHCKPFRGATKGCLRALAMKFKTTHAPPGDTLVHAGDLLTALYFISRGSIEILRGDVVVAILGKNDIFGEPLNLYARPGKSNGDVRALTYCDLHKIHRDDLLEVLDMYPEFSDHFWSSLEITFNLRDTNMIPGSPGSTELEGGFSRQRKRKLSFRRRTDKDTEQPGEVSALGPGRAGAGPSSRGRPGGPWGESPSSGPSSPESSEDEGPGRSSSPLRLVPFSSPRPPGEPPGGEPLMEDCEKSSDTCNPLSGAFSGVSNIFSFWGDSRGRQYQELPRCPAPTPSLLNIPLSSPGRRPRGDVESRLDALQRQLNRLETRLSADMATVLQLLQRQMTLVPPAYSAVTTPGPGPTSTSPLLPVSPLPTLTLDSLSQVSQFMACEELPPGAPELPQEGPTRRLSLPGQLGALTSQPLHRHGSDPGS

Homo sapiens [20] = species: Homo sapiens; assay: Selectivity ratio, ratio of IC50 for recombinant human GST-tagged ERK2 expressed in Escherichia coli to IC50 for PDGFRalpha V561D mutant (unknown origin); method in brief: as §3
[21] = biological target: Dual specificity mitogen-activated protein kinase kinase; MEK1/2 (Homo sapiens, UniProt P36507+Q02750); assay: Inhibition of MEK in human A375 cells assessed as inhibition of ERK phosphorylation; type: cell-based
[22] = Protein binding in rat plasma; type: ADME, cell-free; settings: read-out: PPB (converted)
[23] = Solubility in human FaSSIF at pH 6.5; type: physicochemical
Method in brief: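 Solubility measured in human fasted-state simulated intestinal fluid at pH 6.5.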

Cytochrome P450 3A4 = Cytochrome P450 3A4 (Homo sapiens, UniProt P08684); assay: Inhibition of CYP3A4 (unknown origin); type: ADME
Cytochrome P450 3A4, sequence (P08684 whole entry): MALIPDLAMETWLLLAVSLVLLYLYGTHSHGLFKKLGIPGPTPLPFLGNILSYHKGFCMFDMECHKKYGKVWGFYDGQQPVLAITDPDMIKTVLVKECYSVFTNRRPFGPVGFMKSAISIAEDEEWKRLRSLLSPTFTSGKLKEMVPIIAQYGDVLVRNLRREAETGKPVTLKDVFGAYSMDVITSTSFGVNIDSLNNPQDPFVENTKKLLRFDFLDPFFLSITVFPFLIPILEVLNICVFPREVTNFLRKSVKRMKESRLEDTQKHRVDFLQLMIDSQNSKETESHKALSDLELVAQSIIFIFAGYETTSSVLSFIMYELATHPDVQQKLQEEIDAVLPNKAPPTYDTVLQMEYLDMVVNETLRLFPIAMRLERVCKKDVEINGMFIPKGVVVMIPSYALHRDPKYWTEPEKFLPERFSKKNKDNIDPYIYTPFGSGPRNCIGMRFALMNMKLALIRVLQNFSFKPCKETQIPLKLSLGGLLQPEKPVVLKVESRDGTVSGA

[24] = biological target: Mitogen-activated protein kinase 1 (Homo sapiens, UniProt P28482); assay: Inhibition of human ERK2 preincubated for 15 mins followed by addition of IMAP peptide substrate and ATP measured after 60 mins by IMAP-FP assay
Mitogen-activated protein kinase 1, sequence (P28482 whole entry): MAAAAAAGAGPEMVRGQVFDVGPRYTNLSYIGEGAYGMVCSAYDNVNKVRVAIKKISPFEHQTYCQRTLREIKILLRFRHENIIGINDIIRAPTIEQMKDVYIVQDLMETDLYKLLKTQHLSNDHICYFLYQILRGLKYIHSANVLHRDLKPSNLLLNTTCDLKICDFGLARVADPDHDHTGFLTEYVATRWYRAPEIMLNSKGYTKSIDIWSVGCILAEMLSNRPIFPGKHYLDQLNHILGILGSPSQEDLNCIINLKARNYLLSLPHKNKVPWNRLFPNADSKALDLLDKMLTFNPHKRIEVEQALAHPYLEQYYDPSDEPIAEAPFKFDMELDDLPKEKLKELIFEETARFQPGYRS
Method in brief: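 Final: 0.5 nM hERK2, 900 nM unlabeled + 80 nM labeled peptide, 30 µM ATP; 60 min, quenched with IMAP beads in binding buffer with 24 mM NaCl, read by fluorescence polarization after 60 min.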

A375-SM [25] = assay: Antitumor activity against human A375SM cells xenografted in mouse assessed as tumor regression at 100 mg/kg, po administered qd for 20 days measured after final dosage relative to vehicle treated control; type: functional; method in brief: as §2
[26] = Oral bioavailability in rat at 1 mg/kg; type: ADME, organism-based; settings: in vivo
Method in brief: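 Rats dosed PO at 1 mg/kg as solution in PEG400:H2O (60:40 v/v).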

[27] = Tmax in mouse xenografted with human A375SM cells at 50 mg/kg, po bid; type: ADME, organism-based; settings: in vivo; method in brief: as §2
[28] = AUC in mouse xenografted with human A375SM cells at 100 mg/kg, po qd measured on day 20; type: ADME, organism-based; settings: in vivo; method in brief: as §2
[29] = Inhibition of ERK in human A375SM cells harboring BRAF V600E mutant assessed as inhibition of RSK phosphorylation measured after 4 hrs by mesoscale electrochemiluminescent sandwich assay; type: cell-based; settings: A375-SM
Method in brief: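 A375SM (BRAF V600E melanoma) cells, 10,000 per well, treated 4 h; lysed 20 min at 4 °C in Tris/NaCl/EGTA/EDTA/Triton/NaF buffer with protease and phosphatase inhibitors. Lysate captured with biotin anti-RSK1 on streptavidin MSD plate, detected with SULFO-TAG anti-pRSK (pThr359/Ser363) overnight at 4 °C; electrochemiluminescence read. IC50 from 11-point titration.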

A375-SM [30] = assay: Antitumor activity against human A375SM cells xenografted in mouse assessed as tumor regression compound administered orally for 20 days measured after final dosage relative to vehicle treated control; type: functional
Homo sapiens [31] = species: Homo sapiens; assay: Selectivity ratio, ratio of IC50 for recombinant human GST-tagged ERK2 expressed in Escherichia coli to IC50 for BRAF (unknown origin); method in brief: as §5
[32] = Cmax in mouse xenografted with human A375SM cells at 25 mg/kg, po bid measured on day 20; type: ADME, organism-based; design: dose 25 mg/kg, route oral; settings: in vivo; method in brief: as §2
A375-SM [33] = assay: Antitumor activity against human A375SM cells xenografted in mouse assessed as tumor regression at 50 mg/kg, po administered bid for 20 days measured after final dosage relative to vehicle treated control; type: functional; method in brief: as §2
CHL-1 = assay: Antiproliferative activity against human CHL-1 cells measured after 96 hrs by Cell Titer-Glo assay; type: functional, cell-based; settings: CHL-1, 96 h; method in brief: as §6
A375-SM [34] = assay: Antitumor activity against human A375SM cells xenografted in mouse assessed as tumor growth inhibition at 25 mg/kg, po administered bid for 20 days measured after final dosage relative to vehicle treated control; type: functional; settings: 480 h, read-out: TGI; method in brief: as §2
Mus musculus [35] = assay: In vivo inhibition of MEK in mouse xenografted with human A375SM cells assessed as inhibition ERK phosphorylation at 100 mg/kg, po administered qd for 20 days measured after 2 to 24 hrs post final dosage; type: functional, organism-based; method in brief: as §1
[36] = Plasma concentration in mouse xenografted with human A375SM cells at 100 mg/kg, po administered qd for 20 days measured after 8 hrs of final dose; type: ADME, organism-based; method in brief: as §1
[37] = Inhibition of ERK (unknown origin) assessed as inhibition of RSK phosphorylation; design: species or system Homo sapiens
Homo sapiens [38] = species: Homo sapiens; assay: Selectivity ratio, ratio of IC50 for recombinant human GST-tagged ERK2 expressed in Escherichia coli to IC50 for PDGFRalpha D842V mutant (unknown origin); method in brief: as §3
[39] = Plasma concentration in mouse xenografted with human A375SM cells at 100 mg/kg, po administered qd for 20 days measured after 12 hrs of final dose; type: ADME, organism-based; method in brief: as §1
[40] = Dose normalized AUC in rat at 0.5 mg/kg, iv; type: ADME, organism-based; settings: in vivo
[41] = Tmax in mouse xenografted with human A375SM cells at 100 mg/kg, po qd; type: ADME, organism-based; settings: in vivo; method in brief: as §2

SMILES: Cc1cc(-c2n[nH]c3cc(NC(=O)N[C@H](C)c4ccccc4)ncc23)ccn1
- inhibition (Mus musculus [1]): Active
- AUC [2]: 95 µM·h
- Ratio IC50 (Homo sapiens [3]): < 100
- Ratio IC50 (Homo sapiens [4]): < 100
- Tmax [5]: 11 h
- Vd [6]: 1.7 L/kg
- AUC [7]: 240 µM·h
- Ratio IC50 (Homo sapiens [8]): < 100
- clearance [9]: 35 mL/min/kg
- Ratio IC50 (Homo sapiens [10]): < 100
- concentration at 2 h [11]: 20 µM
- concentration at 24 h [12]: 100 nM
- Ratio IC50 (Homo sapiens [13]): < 100
- half-life [14]: 42 min
- Cmax [15]: 23 µM
- IC50 (A375-SM [16]): 43 nM
- concentration at 6 h [17]: 5.2 µM
- Cmax [18]: 27 µM
- IC50 [19]: > 20 µM
- Ratio IC50 (Homo sapiens [20]): < 100
- IC50 [21]: > 10 µM
- fraction unbound [22]: 0.012
- solubility [23]: 18 µM (≈ 6.7 µg/mL)
- IC50 (Cytochrome P450 3A4): 3.9 µM
- IC50 [24]: 0.2 nM
- Activity (A375-SM [25]): 42%
- bioavailability [26]: 12%
- Tmax [27]: 11 h
- AUC [28]: 320 µM·h
- IC50 [29]: 70 nM
- Activity (A375-SM [30]): Dose-dependent effect
- Ratio IC50 (Homo sapiens [31]): < 100
- Cmax [32]: 12 µM
- Activity (A375-SM [33]): 47%
- IC50 (CHL-1): 1300 nM
- inhibition in vivo at 25 mg/kg (A375-SM [34]): 82%
- inhibition (Mus musculus [35]): inactive
- concentration at 8 h [36]: 6.7 µM
- IC50 [37]: 77 nM
- Ratio IC50 (Homo sapiens [38]): < 100
- concentration at 12 h [39]: 1600 nM
- AUC/dose [40]: 1.3 µM·h/mg/kg
- Tmax [41]: 4 h

— ChEMBL document CHEMBL4425122, “Discovery of 1-(1H-Pyrazolo[4,3-c]pyridin-6-yl)urea Inhibitors of Extracellular Signal-Regulated Kinase (ERK) for the Treatment of Cancers” (J Med Chem, 2016)
